# This is a sample that favours compounds with a hit; in the whole collection about 3.1% have one here.
# GPR7 antag – GPR7 receptor antagonists, primary screen, cell-based, fluorescence, single concentration | GPR7-expressing cells, fluorescence antagonist assay | inhibition, % at 4.4 µM | 290,000 compounds, 1.1% hits | AID 1861, 2009; in the data active means inhibition above about 16%, passing the limit was not always enough;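 further: cells stimulated with the agonist NPW; 0% = agonist with vehicle and 100% = vehicle without agonist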
# Target sequence (P48145 whole entry, looked up): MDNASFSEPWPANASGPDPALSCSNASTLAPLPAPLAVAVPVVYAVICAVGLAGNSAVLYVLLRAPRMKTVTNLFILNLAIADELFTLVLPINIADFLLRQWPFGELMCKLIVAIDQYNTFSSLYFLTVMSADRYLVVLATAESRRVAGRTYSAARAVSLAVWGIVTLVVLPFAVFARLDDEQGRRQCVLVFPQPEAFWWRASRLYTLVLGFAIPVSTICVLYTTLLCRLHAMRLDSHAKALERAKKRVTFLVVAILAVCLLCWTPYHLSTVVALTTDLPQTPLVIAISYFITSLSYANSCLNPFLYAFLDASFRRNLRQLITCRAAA
# OX1R antag-1 – OX1R (HCRTR1) antagonists, primary screen, fluorescence, CHO/OX1R cells, Fluo-8 calcium, orexin A; 330,000 compounds, 0.43% hits; inhibition, % at 5 µM; Orexin/Hypocretin receptor type 1 (Homo sapiens), O43613; Fluo-8 calcium fluorescence; AID 434989, 2010;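 active means inhibition above its plate's threshold, mean inhibition of all tested compounds on the plate plus 3 SD, cut at about 37% in these data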;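 further: 0% = orexin A challenge wells and 100% = SB-334867-A antagonist wells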
# OX1R antag-2 – antagonists of human orexin 1 receptor (OX1R). OX1R-expressing cells, FRET antagonist read-out. inhibition, % at 6.6 µM. 330,000 compounds, 1.8% hits; in the data active means inhibition mostly above about 38%, no sharp cut-off; inactive means mostly below about 40%;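 further: 0% = agonist challenge alone and 100% = reference antagonist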
# GalR3 antag – GalR3 antagonists in HEK293 cells, primary screen, cell-based, fluorescence readout; Galanin receptor type 3 (Homo sapiens), O60755; HEK293 GalR3-CNG cAMP membrane potential fluorescence; galR3 body fused to GalR1 C-terminus; inhibition, % at 3 µM; 360,000 compounds, 0.44% hits;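 active means inhibition above the screen-wide average plus 3 SD, cut at about 13% in these data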;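 further: forskolin and galanin both at EC90 stimulate the cells; cAMP rise reported by CNG channel membrane potential dye signal; 0% = forskolin plus galanin with DMSO and 100% = forskolin alone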
# CHO parental Ca – ATP-evoked calcium signal inhibitors, parental CHO, primary screen, counter-screen for OX1R antagonist project, cell-based, fluorescence, Fluo-8 calcium dye; inhibition, % at 5.6 µM; parental CHO-K1, ATP-induced calcium, Fluo-8 fluorescence; 330,000 compounds, 0.63% hits; AID 463079, 2010;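 active means inhibition above that plate's mean sample inhibition plus 3 SD, cut at about 26% in these data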;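 further: 0% = ATP-challenged DMSO wells and 100% = DMSO wells without ATP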
#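 Measured by: calcium-sensitive Fluo-8 fluorescence / Test system: CHO parental line / Controls: ATP-challenged DMSO wells low, unchallenged DMSO wells high / Measure: % inhibition / Compound: single nominal dose of 5.6 µM per compound / Replicates: single well per compound, no replicates / Reagent: ATP as calcium-mobilizing challenge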
# * marks the source's active call; other numbers are inactive results; . = not tested or not shown.
SMILES,GPR7 antag,OX1R antag-1,OX1R antag-2,GalR3 antag,CHO parental Ca
CC(OC(=O)C1CC1C)C(=O)Nc1ncc(Cl)cc1Cl (stereo not drawn),.,-9,12,-5,-15
COc1ccc(/C=N/NC(=O)c2nn(-c3ccc(Cl)cc3)c(=O)c3c(N)scc23)cc1,-4,-14,52*,-3,-8
CCCCN(C(=O)CCC(=O)Nc1cc(C)on1)C(C(=O)NC1CCCC1)c1ccccc1OCC (stereo not drawn),-1,5,76*,-8,-21
O=[N+]([O-])c1cccc(-c2cnc3ccccc3n2)c1,-9,-9,12,-4,-12
Cc1cccc(CSc2nnc(CCNC(=O)OC(C)(C)C)o2)c1,-8,-17,2,2,-17
COc1ccccc1OC(C)C(=O)N1CCC(Cc2ccccc2)CC1 (stereo not drawn),4,-15,14,-9,-5
CCS(=O)(=O)Nc1ccc(-c2nnc(SCC(=O)OC)o2)cc1,-6,-8,13,-5,-12
COc1cccc(OC)c1OCCCc1c(C)n[nH]c1C,16*,-12,8,-2,0
Cc1cc(C(C#N)c2cccc(Cl)c2)n2ncnc2n1 (stereo not drawn),14,0,76*,-3,-7
COC(=O)c1cc2c(c3c4ccccc4n(S(=O)(=O)c4cccc(C)c4)c13)C(=O)N(Cc1ccccc1OC)C2,.,.,.,-1,.
CCOC(=O)C1CSCCS(=O)(=O)N1Cc1ccccc1C (stereo not drawn),.,.,.,-6,.
CSc1ccccc1NC(=O)CN(C)Cc1ccc(Br)cc1,-6,-38,16,-3,-32
N#Cc1cc([N+](=O)[O-])ccc1N1CCN(c2ccccc2O)CC1,1,-12,23,7,32*
CCN(CC)S(=O)(=O)c1ccc(Oc2ccc(S(=O)(=O)N(CC)CC)cc2)cc1,-8,33,14,-2,58*
COc1ccc(/C=N/Nc2ncccc2[N+](=O)[O-])c(OC)c1,-16,-7,50*,-4,-13
COc1ccc(N=Nc2c(C)[nH][nH]c2=O)cc1,-6,-12,57*,-4,-7
COC(=O)[C@]12C[C@H](CC(=O)NCc3cccc4ccccc34)C(=O)N(CCC3=CCCCC3)C1=C[C@H](COCc1ccccc1)O[C@@H]2C,.,.,.,-7,.
CCOC(=O)N1CCN(C(=O)CSc2ccc(-c3ccncc3)nn2)CC1,-3,-2,16,-4,-10
CCN(c1cccc(C)c1)S(=O)(=O)c1ccc2c(c1)oc(=O)n2C,14,-22,9,-11,-13
CCCCNC(=O)C1(C)CCN1C(=O)c1sccc1C (stereo not drawn),.,.,.,-4,.
N#C/C(=C\c1coc2ccc(O)cc2c1=O)C(=O)Nc1nc2ccccc2s1,-4,81*,65*,-6,64*
Cc1ccn2cc(-c3cccc(NC(=O)c4cccs4)c3)nc2c1,-7,-15,75*,-2,-20
COc1ccc(C(=O)C=Cc2ccc3c(c2)OCO3)cc1OC,.,.,.,-1,.
CCc1ccc([C@@H]2CC(=O)[C@@H]3CN(S(=O)(=O)c4ccc(Cl)cc4)[C@H](c4ccc(C)cc4)C[C@@H]3N2S(=O)(=O)c2ccc(C)cc2)cc1,.,.,.,-5,.
CN(C(=O)[C@H]1O[C@@H](n2cnc3c(=O)[nH]c(N)nc32)[C@H](O)[C@@H]1O)C1CCCCC1,.,.,.,-6,.
SMILES,GPR7 antag,OX1R antag-1,OX1R antag-2,GalR3 antag,CHO parental Ca
N#C/C(=C\c1ccccn1)c1nc2ccccc2s1,21*,57*,12,-3,45*
Cc1cccc(C(=O)N2CCN(Cc3nc4sc5c(c4c(=O)[nH]3)CCCC5)CC2)c1,-12,-32,18,-3,-25
O=C1C=C(NCCN2CCOCC2)C(=O)c2cnccc21,-10,1,115*,.,-4
COc1cc2[nH]c(=O)n(C3CCCCC3)c(=O)c2cc1OC,-10,-10,32,5,-10
Cc1c(C(=O)Nc2ccc(F)cc2)nnn1-c1cccc(C(F)(F)F)c1,-19,4,36,1,49*
Cc1ccc2c(c1)C1CC(C)(O2)N(c2cccc(C(=O)N3CCN(c4ccccn4)CC3)c2)C(=O)N1 (stereo not drawn),-7,-42,14,0,-32
CCCN1C(=O)C(=O)c2cc(Cl)ccc21,.,3,49*,-7,-11
O=C1c2cccc3cc([N+](=O)[O-])cc(c23)C(=O)N1CC1CCCO1 (stereo not drawn),-13,-22,60*,-4,-4

# Screening data deposited in PubChem by The Scripps Research Institute Molecular Screening Center.
